For experiment [1], the system named is Rattus norvegicus. The experiment is described as follows: compound was tested for antipsychotic activity by conditioned avoidance response(CAR) assay in rats with a pretreatment period of 60 min upon peroral administration. The class given is functional. As to conditions: po. In outline: (§1)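 Trained rats (N = 4) were run in 1-h sessions on two consecutive days, with the experimenter blind to drug and dose. Fed rats had food and water until placed in the test chambers. Fasted rats had no food overnight before the experiment.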

Experiment [2] has as its system Rattus norvegicus. The experiment is described as follows: Percent catalepsy in male Spargue-Dawley rat at pretreatment time 60 mins and administered ip at dose 50 mg/kg. The class given is functional. As to conditions: route intraperitoneal. Put shortly: (§2)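 Catalepsy in rats, groups of five per drug treatment, scored blind to drug and dose. Each session included a saline or vehicle negative control and a haloperidol 2 mg/kg positive control. Deaths during the experiment were recorded in the catalepsy column as number dead out of five.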

Experiment [3] deals with Rattus norvegicus. Put plainly: compound was tested for antipsychotic activity by conditioned avoidance response(CAR) assay in rats with a pretreatment period of 120 min upon peroral administration. It counts as functional. As to conditions: po. Put shortly:
as §1

In experiment [4] the test system is Rattus norvegicus. The experiment is described as follows: compound was tested for antipsychotic activity by conditioned avoidance response(CAR) assay in rats with a pretreatment period of 30 min upon peroral administration. The class given is functional. As to conditions: po. In outline: as §1
The subject of experiment [5] is Rattus norvegicus. The experiment is described as follows: compound was tested for antipsychotic activity by conditioned avoidance response(CAR) assay in rats with a pretreatment period of 60 min upon peroral administration. As to conditions: po. The class given is functional. In outline:
as §1

The subject of experiment [6] is Rattus norvegicus. Put plainly: Percent catalepsy in male Spargue-Dawley rat at pretreatment time 240 mins and administered ip at dose 50 mg/kg. As to conditions: route intraperitoneal. The class given is functional. In outline: as §2
The test system of experiment [7] is Rattus norvegicus. The experiment is described as follows: compound was tested for antipsychotic activity by conditioned avoidance response(CAR) assay in rats with a pretreatment period of 30 min upon intra peritoneal administration at a concentration of 5 mg/kg. It counts as functional. In outline: as §1
The target of experiment [8] is T1, Adrenergic receptor alpha-1 (Rattus norvegicus, UniProt P15823+P23944+P43140).
T1 sequence (P15823 whole entry): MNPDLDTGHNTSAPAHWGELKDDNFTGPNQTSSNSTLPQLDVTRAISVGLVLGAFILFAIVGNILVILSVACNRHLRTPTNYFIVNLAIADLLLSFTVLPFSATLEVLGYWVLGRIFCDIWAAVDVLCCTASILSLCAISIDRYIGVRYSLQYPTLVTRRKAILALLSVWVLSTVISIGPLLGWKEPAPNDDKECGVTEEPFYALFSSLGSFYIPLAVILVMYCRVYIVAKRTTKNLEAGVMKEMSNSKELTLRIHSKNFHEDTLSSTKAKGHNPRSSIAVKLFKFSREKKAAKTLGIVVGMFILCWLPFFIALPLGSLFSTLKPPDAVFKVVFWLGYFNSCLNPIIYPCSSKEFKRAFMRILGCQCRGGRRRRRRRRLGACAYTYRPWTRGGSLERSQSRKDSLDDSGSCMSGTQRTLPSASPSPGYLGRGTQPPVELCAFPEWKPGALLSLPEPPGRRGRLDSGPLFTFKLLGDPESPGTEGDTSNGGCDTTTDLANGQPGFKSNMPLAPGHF
T1 sequence (P23944 whole entry): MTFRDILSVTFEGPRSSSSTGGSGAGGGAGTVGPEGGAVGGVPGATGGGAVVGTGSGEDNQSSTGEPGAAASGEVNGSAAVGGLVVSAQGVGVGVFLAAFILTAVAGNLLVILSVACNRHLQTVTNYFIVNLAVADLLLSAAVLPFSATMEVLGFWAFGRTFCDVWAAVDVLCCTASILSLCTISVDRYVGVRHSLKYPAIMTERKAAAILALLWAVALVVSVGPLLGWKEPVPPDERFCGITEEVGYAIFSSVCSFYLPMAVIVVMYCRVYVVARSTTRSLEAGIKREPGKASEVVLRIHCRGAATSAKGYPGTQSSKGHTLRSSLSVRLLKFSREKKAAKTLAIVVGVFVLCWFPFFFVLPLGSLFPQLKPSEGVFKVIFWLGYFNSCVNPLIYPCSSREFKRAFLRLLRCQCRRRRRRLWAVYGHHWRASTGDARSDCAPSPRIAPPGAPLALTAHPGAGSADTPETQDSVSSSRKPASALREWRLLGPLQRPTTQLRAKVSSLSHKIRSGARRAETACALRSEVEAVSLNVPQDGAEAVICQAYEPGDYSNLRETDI
T1 sequence (P43140 whole entry): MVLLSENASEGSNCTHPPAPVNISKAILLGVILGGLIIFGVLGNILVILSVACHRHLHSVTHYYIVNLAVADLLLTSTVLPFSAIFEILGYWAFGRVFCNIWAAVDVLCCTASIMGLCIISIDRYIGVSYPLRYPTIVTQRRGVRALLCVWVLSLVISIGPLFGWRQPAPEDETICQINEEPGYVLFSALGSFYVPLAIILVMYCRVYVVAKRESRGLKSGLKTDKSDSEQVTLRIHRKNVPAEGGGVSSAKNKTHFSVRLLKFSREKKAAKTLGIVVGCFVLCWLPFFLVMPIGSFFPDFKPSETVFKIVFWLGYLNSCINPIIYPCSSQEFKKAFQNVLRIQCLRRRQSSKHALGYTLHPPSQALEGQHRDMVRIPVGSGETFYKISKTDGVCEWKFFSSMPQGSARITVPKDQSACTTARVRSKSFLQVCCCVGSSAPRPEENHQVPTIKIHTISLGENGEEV
Put plainly: Binding affinity against Alpha-1 adrenergic receptor from rat cerebral cortex. The class given is tissue-based.

The test system of experiment [9] is Rattus norvegicus. The experiment is described as follows: compound was tested for antipsychotic activity by conditioned avoidance response(CAR) assay in rats with a pretreatment period of 60 min upon peroral administration at a concentration of 20 mg/kg. It counts as functional. As to conditions: route oral.
The subject of experiment [10] is Rattus norvegicus. The experiment is described as follows: Percent catalepsy in male Spargue-Dawley rat at pretreatment time 240 mins and when administered ip at dose 50 mg/kg. It counts as functional. As to conditions: route intraperitoneal. Put shortly: as §2
Experiment [11] concerns the target T2, 5-hydroxytryptamine receptor 1A (Rattus norvegicus, UniProt P19327).
T2 sequence (P19327 whole entry): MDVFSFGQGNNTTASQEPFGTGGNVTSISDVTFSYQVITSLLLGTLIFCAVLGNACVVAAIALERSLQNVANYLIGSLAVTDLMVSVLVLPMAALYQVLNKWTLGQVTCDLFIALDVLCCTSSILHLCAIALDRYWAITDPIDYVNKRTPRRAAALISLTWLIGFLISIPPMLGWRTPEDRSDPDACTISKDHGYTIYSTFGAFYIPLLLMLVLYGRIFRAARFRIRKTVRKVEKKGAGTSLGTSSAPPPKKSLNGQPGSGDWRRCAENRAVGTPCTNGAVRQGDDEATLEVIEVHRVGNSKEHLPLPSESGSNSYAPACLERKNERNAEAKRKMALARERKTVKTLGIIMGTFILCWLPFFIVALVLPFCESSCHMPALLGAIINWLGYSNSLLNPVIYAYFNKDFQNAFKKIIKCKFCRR
Put plainly: Compound was evaluated for its binding affinity against 5-hydroxytryptamine 1A receptor from rat cerebral cortex. The class given is tissue-based.

Experiment [12] has as its system Rattus norvegicus. The experiment is described as follows: compound was tested for antipsychotic activity by conditioned avoidance response(CAR) assay in rats with a pretreatment period of 30 min upon intra peritoneal administration at a concentration of 5 mg/kg. It counts as functional. Put shortly:
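Rat conditioned avoidance test modified from Martin et al. Trained rats (N = 4) were run in 1-h sessions on two consecutive days. Fed animals had food and water until placed in the test chambers. Dosing was ip with 30 min pretreatment, and activity was expressed as percent inhibition at the stated dose.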

Experiment [13] relates to Rattus norvegicus. Put plainly: Percent catalepsy in male Spargue-Dawley rat at pretreatment time 60 mins and when administered ip at dose 50 mg/kg. The class given is functional. As to conditions: route intraperitoneal. In outline: as §2
The test system of experiment [14] is Rattus norvegicus. The experiment is described as follows: compound was tested for antipsychotic activity by conditioned avoidance response(CAR) assay in rats with a pretreatment period of 30 min upon intra peritoneal administration at a concentration of 1 mg/kg. The class given is functional. In outline: as §1
The subject of experiment [15] is Rattus norvegicus. Put plainly: compound was tested for antipsychotic activity by conditioned avoidance response(CAR) assay in rats with a pretreatment period of 30 min upon peroral administration at a concentration of 20 mg/kg. It counts as functional. As to conditions: route oral. Put shortly:
as §1

The subject of experiment [16] is Rattus norvegicus. The experiment is described as follows: Percent catalepsy in male Spargue-Dawley rat at pretreatment time 60 mins and when administered po at dose 250 mg/kg. The class given is functional. Put shortly:
as §2

For experiment [17], the system named is Rattus norvegicus. Put plainly: Percent catalepsy in male Spargue-Dawley rat at pretreatment time 240 mins and when administered ip at dose 100 mg/kg (3/5L denotes that three rats out of five died during the course of experiment). It counts as functional. As to conditions: route intraperitoneal. Put shortly:
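Catalepsy scored in groups of five rats per drug treatment, with the experimenter blind to drug and dose, in a quiet room. Each session included two control groups: saline (or vehicle) as negative control and haloperidol 2 mg/kg as positive control. Deaths during the experiment were recorded as lethality (e.g., 3/5L) in place of percent catalepsy.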

The subject of experiment [18] is Rattus norvegicus. The experiment is described as follows: Percent catalepsy in male Spargue-Dawley rat at pretreatment time 240 mins and when administered po at dose 250 mg/kg. It counts as functional. Put shortly:
as §2

Experiment [19] relates to Rattus norvegicus. The experiment is described as follows: compound was tested for antipsychotic activity by conditioned avoidance response(CAR) assay in rats with a pretreatment period of 30 min upon intra peritoneal administration. It counts as functional. In outline:
as §1

For experiment [20], the system named is Rattus norvegicus. The experiment is described as follows: compound was tested for antipsychotic activity by conditioned avoidance response(CAR) assay in rats with a pretreatment period of 30 min upon intra peritoneal administration. The class given is functional. Put shortly:
as §1

As to `CC(C)Oc1ccccc1N1CCN(Cc2cccc(C(=O)N3CCCCC3)c2)CC1` [MAZAPERTINE], the ED50 is 3.35 mg/kg in experiment [1], 26 mg/kg in experiment [3], 14.5 mg/kg in experiment [4] and 11 mg/kg in experiment [5]. The figures for the Catalepsy in [2] and in [6] were 32.4% and 47.8%, respectively.

Take `CC(C)Oc1ccccc1N1CCN(Cc2cccc(S(=O)(=O)N3CCCCC3)c2)CC1`: the inhibition in vivo at 5 mg/kg in experiment [7] was -6.7%. The Ki in experiment [8] was 6700 pM.

With `CN1CCN(C2=Nc3cc(Cl)ccc3Nc3ccccc32)CC1` [CLOZAPINE], the ED50 in experiment [4] is 9.3 mg/kg.

With `CC(C)Oc1ccccc1N1CCN(Cc2cccc(C(=O)N3CCCCCCC3)c2)CC1`, in experiment [9], the inhibition in vivo at 20 mg/kg was -84.7%. For the same compound, the Catalepsy in experiment [10] is reported as 17.6%; in experiment [13], 34.4%. For the same compound, the values for the Ki in [11] and in experiment [8] were 130 pM and 1900 pM, respectively. Further, the inhibition in vivo at 5 mg/kg in [12] was -90.4%. Besides, in experiment [14], the inhibition in vivo at 1 mg/kg is -24.5%.

With `O=C(c1cccc(CN2CCN(C3COc4ccccc4O3)CC2)c1)N1CCCCC1` (stereo unspecified), the inhibitory constant (Ki) is 340 pM in experiment [11] and 21000 pM in [8]. Further, in [12], the inhibition in vivo at 5 mg/kg was -93.8%. In addition, the inhibition in vivo at 20 mg/kg in experiment [15] was -68.2%. For the same compound, the Catalepsy in [13] was found to be 29%. Also, in experiment [14], the inhibition in vivo at 1 mg/kg was -2.6%.

For `COc1ccccc1N1CCN(Cc2cccc(C(=O)N3CCCCCC3)c2)CC1`, the Catalepsy in [2] came out at 70%. The Ki in experiment [11] came to 460 pM; in [8], 4700 pM. Besides, the inhibition in vivo at 5 mg/kg in experiment [12] is -94.6%.

In the case of `CC(C)Oc1ccccc1N1CCN(Cc2cccc(C(=O)N3CCCCCC3)c2)CC1`, the ED50 is 11.9 mg/kg in [1], 15.4 mg/kg in experiment [3], 3.32 mg/kg in [4] and 0.85 mg/kg in experiment [19]. Also, the Catalepsy in experiment [10] was 24.1%; in experiment [16] it was 32.5%; in experiment [17], 0%; in experiment [18], 15.5%; in [13], 27.8%. The Ki in experiment [11] came out at 600 pM; in experiment [8] it was 2100 pM.

As for `CCOc1ccccc1N1CCN(Cc2cccc(C(=O)N3CCCCCC3)c2)CC1`, the Catalepsy in experiment [2] was found to be 47.5%. Also, the ED50 in [20] came to 1.26 mg/kg. In addition, the results for the Ki in experiment [11] and in experiment [8] were 710 pM and 8200 pM, respectively.

Source of the values: ChEMBL document CHEMBL1131239, “Orally active benzamide antipsychotic agents with affinity for dopamine D2, serotonin 5-HT1A, and adrenergic alpha1 receptors” (J Med Chem, 1998).
